# Measured values taken from ChEMBL document CHEMBL4229344 (Eur J Med Chem, 2018).
# Activity calls are given as the source filed them. The calls are words filed in the database; no cut-off is given here.
# Tests used:
# [1] = target: High affinity nerve growth factor receptor (Homo sapiens) (UniProt P04629); experiment: Binding affinity to wild-type human partial length TRKA (G475 to G790 residues) expressed in mammalian expression system assessed as residual binding level at 1 uM by Kinomescan method relative to control
# [2] = tested on: Tyrosine-protein kinase ABL1 (Homo sapiens), P00519 [F317I]; experiment: Binding affinity to human phosphorylated ABL1 F317I mutant (S229 to K512 residues) expressed in mammalian expression system assessed as residual binding level at 1 uM by Kinomescan method relative to control
# How it was run: (§1)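 Single-concentration (1 μM) competition-binding screen run by KINOMEscan against a panel of 468 purified kinases and mutants. The read-out is the relative binding activity of the test compound to each kinase.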
# [3] = target: Rho-associated protein kinase 2 (Homo sapiens) (UniProt O75116); experiment: Binding affinity to wild-type human partial length ROCK2 (M1 to T431 residues) expressed in mammalian expression system assessed as residual binding level at 1 uM by Kinomescan method relative to control
# [4] = target: Mitogen-activated protein kinase 15 (Homo sapiens) (UniProt Q8TD08); experiment: Binding affinity to wild-type human partial length ERK8 (M1 to P437 residues) expressed in bacterial expression system assessed as residual binding level at 1 uM by Kinomescan method relative to control
# [5] = target: Homeodomain-interacting protein kinase 4 (Homo sapiens) (UniProt Q8NE63); experiment: Binding affinity to wild-type human partial length HIPK4 (M1 to V384 residues) expressed in bacterial expression system assessed as residual binding level at 1 uM by Kinomescan method relative to control
# How it was run: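 Kinome-wide competition binding screen against a panel of 468 purified kinases/mutants, with the test compound at a single concentration of 1 μM. Read-out is the relative binding activity of each kinase in the presence of compound.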
# [6] = target: Mitogen-activated protein kinase 14 (Homo sapiens) (UniProt Q16539); experiment: Binding affinity to wild-type human full length p38-alpha (M1 to S360 residues) expressed in bacterial expression system assessed as residual binding level at 1 uM by Kinomescan method relative to control
# How it was run: (§2)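 Single-concentration KINOMEscan (DiscoverX) binding screen at 1 μM against a panel of 468 purified kinases and mutants. The read-out is binding relative to control.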
# [7] = Oral bioavailability in Sprague-Dawley rat at 10 mg/kg; assay type: ADME, organism-based; settings: in vivo
# How it was run: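 Male Sprague-Dawley rats, 6–8 weeks old and fasted overnight, dosed IV at 1 mg/kg or PO at 10 mg/kg. Formulation was 5% DMSO/40% PEG400/55% saline (1 mg/mL). Jugular blood collected on heparin from 1 min to 8 h (IV) or 5 min to 24 h (PO). Plasma separated by centrifugation at 2–8 °C and stored at −80 °C.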
# [8] = target: G protein-coupled receptor kinase 4 (Homo sapiens) (UniProt P32298); experiment: Binding affinity to wild-type human full length GRK4 (M1 to C578 residues) expressed in bacterial expression system assessed as residual binding level at 1 uM by Kinomescan method relative to control; how it was run: as §1
# [9] = target: Serine/threonine-protein kinase PAK 3 (Homo sapiens) (UniProt O75914); experiment: Binding affinity to wild-type human full length PAK3 (M1 to R544 residues) expressed in bacterial expression system assessed as residual binding level at 1 uM by Kinomescan method relative to control
# How it was run: (§3)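 KINOMEscan competition binding against 468 purified kinases/mutants, test compound at 1 µM; residual binding relative to control.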
# [10] = target: BMP-2-inducible protein kinase (Homo sapiens) (UniProt Q9NSY1); experiment: Binding affinity to wild-type human partial length BIKE (S34 to N329 residues) expressed in bacterial expression system assessed as residual binding level at 1 uM by Kinomescan method relative to control; how it was run: as §2
# [11] = target: Dual specificity mitogen-activated protein kinase kinase 3 (Homo sapiens) (UniProt P46734); experiment: Binding affinity to wild-type human full length MEK3 (M1 to S318 residues) expressed in mammalian expression system assessed as residual binding level at 1 uM by Kinomescan method relative to control; how it was run: as §2
# [12] = target: Serine/threonine-protein kinase D2 (Homo sapiens) (UniProt Q9BZL6); experiment: Binding affinity to wild-type human partial length PRKD2 (A519 to E838 residues) expressed in bacterial expression system assessed as residual binding level at 1 uM by Kinomescan method relative to control
# [13] = target: Homeodomain-interacting protein kinase 3 (Homo sapiens) (UniProt Q9H422); experiment: Binding affinity to wild-type human partial length HIPK3 (M153 to N562 residues) expressed in mammalian expression system assessed as residual binding level at 1 uM by Kinomescan method relative to control
# [14] = tested on: Mast/stem cell growth factor receptor Kit (Homo sapiens), P10721 [D816H]; experiment: Binding affinity to human partial length KIT D816H mutant (I571 to D952 residues) expressed in mammalian expression system assessed as residual binding level at 1 uM by Kinomescan method relative to control
# How it was run: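 Kinome-wide single-concentration binding screen (KINOMEscan) at 1 μM against a panel of 468 purified kinases and mutants. Read-out is relative binding of each kinase compared with control. Selectivity across the panel was summarised as an S(10) score.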
# [15] = target: Ribosomal protein S6 kinase alpha-5 (Homo sapiens) (UniProt O75582); experiment: Binding affinity to wild-type human partial length C-terminal RPS6KA5 kinase domain 2 (V390 to T718 residues) expressed in bacterial expression system assessed as residual binding level at 1 uM by Kinomescan method relative to control
# [16] = target: Serine/threonine-protein kinase 17B (Homo sapiens) (UniProt O94768); experiment: Binding affinity to wild-type human full length DRAK2 (M1 to C372 residues) expressed in bacterial expression system assessed as residual binding level at 1 uM by Kinomescan method relative to control; how it was run: as §3
# [17] = target: Phosphatidylinositol 3-kinase catalytic subunit type 3 (Homo sapiens) (UniProt Q8NEB9); experiment: Binding affinity to wild-type human partial length VPS34 (S282 to H879 residues) expressed in mammalian expression system assessed as residual binding level at 1 uM by Kinomescan method relative to control
# [18] = target: Cyclin-dependent kinase 17 (Homo sapiens) (UniProt Q00537); experiment: Binding affinity to wild-type human full length PCTK2 (M1 to F523 residues) expressed in bacterial expression system assessed as residual binding level at 1 uM by Kinomescan method relative to control; how it was run: as §2
# [19] = target: Epidermal growth factor receptor (Homo sapiens) (UniProt P00533); experiment: Binding affinity to wild-type human partial length EGFR (R669 to V1011 residues) expressed in bacterial expression system assessed as residual binding level at 1 uM by Kinomescan method relative to control
# [20] = target: Platelet-derived growth factor receptor alpha (Homo sapiens, UniProt P16234); experiment: Inhibition of PDGFRalpha autophosphorylation at Y754 residue in human EOL-1 cells up to 300 nM after 2 hrs by Western blot method; assay type: cell-based
# [21] = target: Serine/threonine-protein kinase 35 (Homo sapiens) (UniProt Q8TDR2); experiment: Binding affinity to wild-type human partial length STK35 (G182 to A534 residues) expressed in bacterial expression system assessed as residual binding level at 1 uM by Kinomescan method relative to control
# Homeodomain-interacting protein kinase 4 (Homo sapiens), sequence (Q8NE63 whole entry, the tested form may be a part): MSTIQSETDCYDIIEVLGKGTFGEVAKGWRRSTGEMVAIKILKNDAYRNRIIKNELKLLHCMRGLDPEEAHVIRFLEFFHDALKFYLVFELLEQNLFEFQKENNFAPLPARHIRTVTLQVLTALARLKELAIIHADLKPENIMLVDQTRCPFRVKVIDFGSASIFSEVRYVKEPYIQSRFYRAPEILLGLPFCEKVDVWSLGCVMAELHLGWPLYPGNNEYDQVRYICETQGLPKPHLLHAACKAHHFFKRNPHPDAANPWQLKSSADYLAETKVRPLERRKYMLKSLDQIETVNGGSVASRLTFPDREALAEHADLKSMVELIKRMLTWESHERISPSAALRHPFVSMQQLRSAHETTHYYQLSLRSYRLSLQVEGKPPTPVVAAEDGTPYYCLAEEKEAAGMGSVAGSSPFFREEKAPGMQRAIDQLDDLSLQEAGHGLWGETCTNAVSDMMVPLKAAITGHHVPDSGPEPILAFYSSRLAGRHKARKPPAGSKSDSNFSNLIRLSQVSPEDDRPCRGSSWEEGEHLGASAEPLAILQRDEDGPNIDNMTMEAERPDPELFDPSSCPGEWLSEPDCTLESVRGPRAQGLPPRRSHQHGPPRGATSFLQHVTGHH
# Serine/threonine-protein kinase PAK 3 (Homo sapiens), sequence (O75914 whole entry, looked up, the tested form may be a part): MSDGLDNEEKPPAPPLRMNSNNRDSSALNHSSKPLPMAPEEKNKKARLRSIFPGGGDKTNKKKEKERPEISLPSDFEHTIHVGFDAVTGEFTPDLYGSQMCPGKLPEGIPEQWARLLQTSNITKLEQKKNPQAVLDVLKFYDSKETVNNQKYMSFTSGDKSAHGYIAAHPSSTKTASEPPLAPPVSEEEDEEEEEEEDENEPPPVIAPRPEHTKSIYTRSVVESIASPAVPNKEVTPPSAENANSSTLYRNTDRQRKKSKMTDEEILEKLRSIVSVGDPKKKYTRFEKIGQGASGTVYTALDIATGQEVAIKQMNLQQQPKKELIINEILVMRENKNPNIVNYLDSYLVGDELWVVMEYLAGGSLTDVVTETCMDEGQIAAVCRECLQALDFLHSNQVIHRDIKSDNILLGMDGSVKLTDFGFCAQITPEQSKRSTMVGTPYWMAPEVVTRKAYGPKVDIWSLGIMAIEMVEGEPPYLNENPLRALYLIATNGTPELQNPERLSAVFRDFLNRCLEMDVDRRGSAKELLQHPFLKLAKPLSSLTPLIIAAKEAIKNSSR
# High affinity nerve growth factor receptor (Homo sapiens), sequence (P04629 33-796 limits assumed): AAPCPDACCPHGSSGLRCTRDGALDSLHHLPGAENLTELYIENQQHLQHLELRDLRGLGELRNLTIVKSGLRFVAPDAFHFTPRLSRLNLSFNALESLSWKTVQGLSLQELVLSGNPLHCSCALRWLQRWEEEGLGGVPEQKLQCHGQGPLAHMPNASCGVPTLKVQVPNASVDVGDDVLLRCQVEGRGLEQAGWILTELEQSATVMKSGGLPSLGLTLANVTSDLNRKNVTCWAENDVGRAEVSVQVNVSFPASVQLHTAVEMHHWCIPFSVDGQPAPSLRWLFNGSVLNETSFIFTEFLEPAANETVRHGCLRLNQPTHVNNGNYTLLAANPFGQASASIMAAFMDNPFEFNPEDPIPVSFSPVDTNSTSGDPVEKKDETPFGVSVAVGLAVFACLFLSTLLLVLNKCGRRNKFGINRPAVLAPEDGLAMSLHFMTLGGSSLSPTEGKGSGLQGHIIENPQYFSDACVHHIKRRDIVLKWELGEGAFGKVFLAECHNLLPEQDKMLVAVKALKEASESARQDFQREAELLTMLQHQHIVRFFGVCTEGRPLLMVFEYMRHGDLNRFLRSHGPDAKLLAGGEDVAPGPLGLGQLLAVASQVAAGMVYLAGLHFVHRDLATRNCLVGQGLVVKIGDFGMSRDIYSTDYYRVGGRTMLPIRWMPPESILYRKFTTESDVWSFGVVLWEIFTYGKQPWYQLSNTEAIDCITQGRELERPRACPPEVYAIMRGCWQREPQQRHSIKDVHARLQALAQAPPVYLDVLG
# Serine/threonine-protein kinase 17B (Homo sapiens), sequence (O94768 whole entry, the tested form may be a part): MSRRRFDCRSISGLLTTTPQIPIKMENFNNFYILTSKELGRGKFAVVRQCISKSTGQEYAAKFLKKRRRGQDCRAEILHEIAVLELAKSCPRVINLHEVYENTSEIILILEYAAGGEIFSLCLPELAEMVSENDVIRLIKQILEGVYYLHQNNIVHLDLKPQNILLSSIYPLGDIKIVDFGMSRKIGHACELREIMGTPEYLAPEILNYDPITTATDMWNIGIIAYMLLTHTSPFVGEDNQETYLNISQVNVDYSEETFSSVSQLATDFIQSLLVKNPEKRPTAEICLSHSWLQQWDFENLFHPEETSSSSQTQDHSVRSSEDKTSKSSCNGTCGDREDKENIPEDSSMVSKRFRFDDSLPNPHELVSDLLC
# Cyclin-dependent kinase 17 (Homo sapiens), sequence (Q00537 whole entry, looked up, the tested form may be a part): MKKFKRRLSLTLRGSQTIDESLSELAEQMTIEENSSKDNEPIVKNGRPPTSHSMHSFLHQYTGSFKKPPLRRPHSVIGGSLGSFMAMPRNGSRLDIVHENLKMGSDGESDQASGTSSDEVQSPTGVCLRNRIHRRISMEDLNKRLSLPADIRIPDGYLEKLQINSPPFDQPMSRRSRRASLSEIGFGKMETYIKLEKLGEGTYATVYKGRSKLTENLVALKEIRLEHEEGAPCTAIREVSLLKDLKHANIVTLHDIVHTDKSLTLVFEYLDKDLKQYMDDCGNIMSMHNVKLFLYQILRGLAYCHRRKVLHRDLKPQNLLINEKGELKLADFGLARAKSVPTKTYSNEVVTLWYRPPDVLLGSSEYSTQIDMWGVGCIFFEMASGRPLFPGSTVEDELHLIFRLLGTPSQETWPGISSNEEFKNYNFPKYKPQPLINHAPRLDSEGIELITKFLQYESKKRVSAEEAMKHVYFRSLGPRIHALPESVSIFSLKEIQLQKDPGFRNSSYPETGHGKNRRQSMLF
# BMP-2-inducible protein kinase (Homo sapiens), sequence (Q9NSY1 whole entry, looked up, the tested form may be a part): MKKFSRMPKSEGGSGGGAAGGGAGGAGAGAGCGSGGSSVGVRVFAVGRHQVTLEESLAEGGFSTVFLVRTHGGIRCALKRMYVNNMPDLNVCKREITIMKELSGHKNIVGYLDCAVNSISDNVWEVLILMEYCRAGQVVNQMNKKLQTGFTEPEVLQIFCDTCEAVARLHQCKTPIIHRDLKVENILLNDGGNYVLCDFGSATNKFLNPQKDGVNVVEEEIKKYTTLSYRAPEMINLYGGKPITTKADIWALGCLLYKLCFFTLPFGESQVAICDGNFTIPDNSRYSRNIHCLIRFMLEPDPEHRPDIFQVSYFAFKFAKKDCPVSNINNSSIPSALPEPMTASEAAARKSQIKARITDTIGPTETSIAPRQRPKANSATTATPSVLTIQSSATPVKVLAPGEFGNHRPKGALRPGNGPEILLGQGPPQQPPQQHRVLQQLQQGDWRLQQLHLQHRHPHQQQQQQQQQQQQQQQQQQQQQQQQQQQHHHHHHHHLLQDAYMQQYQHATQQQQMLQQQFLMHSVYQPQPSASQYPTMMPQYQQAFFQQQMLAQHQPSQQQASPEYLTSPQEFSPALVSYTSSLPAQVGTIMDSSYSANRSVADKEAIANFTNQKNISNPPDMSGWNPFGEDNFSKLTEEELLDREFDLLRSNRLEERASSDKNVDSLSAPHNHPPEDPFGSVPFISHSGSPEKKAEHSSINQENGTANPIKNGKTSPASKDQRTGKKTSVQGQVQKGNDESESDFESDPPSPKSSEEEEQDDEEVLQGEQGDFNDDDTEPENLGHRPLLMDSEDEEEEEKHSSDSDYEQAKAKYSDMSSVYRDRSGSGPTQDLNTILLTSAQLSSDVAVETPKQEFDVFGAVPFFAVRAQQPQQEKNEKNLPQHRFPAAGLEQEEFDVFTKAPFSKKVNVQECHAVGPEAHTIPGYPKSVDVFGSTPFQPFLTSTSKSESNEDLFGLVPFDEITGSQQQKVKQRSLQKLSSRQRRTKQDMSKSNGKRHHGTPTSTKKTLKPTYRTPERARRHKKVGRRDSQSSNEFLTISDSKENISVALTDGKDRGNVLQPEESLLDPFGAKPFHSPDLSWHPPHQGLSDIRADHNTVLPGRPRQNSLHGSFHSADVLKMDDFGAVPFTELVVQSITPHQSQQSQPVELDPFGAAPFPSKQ
# Mitogen-activated protein kinase 14 (Homo sapiens), sequence (Q16539 whole entry, the tested form may be a part): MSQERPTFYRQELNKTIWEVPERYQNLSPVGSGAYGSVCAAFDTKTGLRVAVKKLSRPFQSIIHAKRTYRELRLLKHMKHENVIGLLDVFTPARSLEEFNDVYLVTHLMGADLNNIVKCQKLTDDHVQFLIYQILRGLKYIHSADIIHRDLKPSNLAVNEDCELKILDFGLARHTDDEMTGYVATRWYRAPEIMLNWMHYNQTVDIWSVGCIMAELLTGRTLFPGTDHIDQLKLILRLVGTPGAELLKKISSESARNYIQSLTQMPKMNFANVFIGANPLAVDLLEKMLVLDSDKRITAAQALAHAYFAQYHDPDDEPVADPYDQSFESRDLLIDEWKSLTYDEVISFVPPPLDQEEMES
# Mitogen-activated protein kinase 15 (Homo sapiens), sequence (Q8TD08 whole entry, the tested form may be a part): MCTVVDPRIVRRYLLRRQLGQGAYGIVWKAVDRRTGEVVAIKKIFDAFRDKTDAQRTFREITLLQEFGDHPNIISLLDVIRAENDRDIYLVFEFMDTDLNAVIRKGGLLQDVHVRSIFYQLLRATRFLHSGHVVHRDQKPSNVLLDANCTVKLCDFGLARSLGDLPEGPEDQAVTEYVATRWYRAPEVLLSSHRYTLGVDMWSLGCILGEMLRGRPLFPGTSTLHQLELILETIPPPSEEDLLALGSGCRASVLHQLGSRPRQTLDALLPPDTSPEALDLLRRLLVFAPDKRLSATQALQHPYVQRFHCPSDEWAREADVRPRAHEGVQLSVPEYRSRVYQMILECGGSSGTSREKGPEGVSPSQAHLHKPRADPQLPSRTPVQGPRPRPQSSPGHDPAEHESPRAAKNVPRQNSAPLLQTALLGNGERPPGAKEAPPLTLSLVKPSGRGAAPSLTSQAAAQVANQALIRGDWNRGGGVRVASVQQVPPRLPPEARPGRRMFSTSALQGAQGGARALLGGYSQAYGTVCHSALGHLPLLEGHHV
smiles,measurement,setting,value
Cc1ccc(NC(=O)c2ccc(CN(CCN(C)C)C(=O)c3cccnc3)cc2)cc1Nc1nccc(-c2cccnc2)n1,Activity,[1],95%
same,Activity,[2],74%
same,Activity,[3],100%
same,Activity,[4],71%
same,Activity,[5],74%
same,Activity,[6],99%
same,bioavailability,[7],1.96%
same,Activity,[8],88%
same,Activity,[9],40%
same,Activity,[10],99%
same,Activity,[11],98%
same,Activity,[12],93%
same,Activity,[13],93%
same,Activity,[14],100%
same,Activity,[15],89%
same,Activity,[16],94%
same,Activity,[17],100%
same,Activity,[18],99%
same,Activity,[19],73%
same,inhibition,[20],inactive
same,Activity,[21],100%
